This passage reports inhibition results from ChEMBL document CHEMBL5154924, “Discovery of In Vivo Active Sphingosine-1-phosphate Transporter (Spns2) Inhibitors” (J Med Chem, 2022).

The target in this assay is T1, Sphingosine-1-phosphate transporter SPNS2 (Mus musculus) (UniProt Q91VM4).
T1 sequence (whole entry): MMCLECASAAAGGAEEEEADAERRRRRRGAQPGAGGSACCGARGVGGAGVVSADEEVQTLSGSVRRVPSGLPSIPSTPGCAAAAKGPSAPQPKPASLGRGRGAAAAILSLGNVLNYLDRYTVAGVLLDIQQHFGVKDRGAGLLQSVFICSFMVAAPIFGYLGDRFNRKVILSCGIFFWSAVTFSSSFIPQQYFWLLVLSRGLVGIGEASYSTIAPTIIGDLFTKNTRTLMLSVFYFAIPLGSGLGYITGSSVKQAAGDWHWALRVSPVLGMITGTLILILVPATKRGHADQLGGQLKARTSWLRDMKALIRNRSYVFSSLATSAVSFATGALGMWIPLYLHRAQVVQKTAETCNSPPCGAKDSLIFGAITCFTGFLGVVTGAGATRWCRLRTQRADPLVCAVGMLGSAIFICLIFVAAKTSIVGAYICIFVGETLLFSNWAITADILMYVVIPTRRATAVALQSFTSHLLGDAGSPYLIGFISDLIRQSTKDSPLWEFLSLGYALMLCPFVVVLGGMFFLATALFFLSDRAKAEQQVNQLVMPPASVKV
Put plainly: Inhibition of mouse Spns2 transfected in human HeLa cells by measuring S1P release at 2 uM by LC/MS analysis relative to control. The format is cell-based. A digest of the protocol: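 HeLa cells stably transfected with mouse Spns2 and selected with G418, grown to near confluence. Medium replaced with RPMI 1640/0.2% fatty acid-free BSA containing 1 mM 4-deoxypyridoxine, 2 mM NaF and 0.2 mM Na₃VO₄. Compound added to duplicate wells, incubated 18–20 h. Medium S1P measured by LC-MS/MS against d₇-S1P after TCA precipitation and methanol extraction. Inhibition expressed relative to no-inhibitor control.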

The inhibition is the share of the control response that was lost under treatment. High values mean a strong effect, low ones a weak effect.

The structures appear in SMILES notation.

`CCCCCCCCCCc1ccc(-c2noc([C@H](CCCCN)NC(C)=O)n2)cc1` registered an inhibition of 40%.

`CCCCCCCCCCc1ccc(-c2noc(-c3cccc(CN)c3)n2)cc1` had an inhibition of 2%.

As to `CCCCCCCc1ccc(-c2noc(CCCN)n2)cc1`, the inhibition turned out to be 52%.

Turning to `CCCCCCCCCCc1ccc(-c2coc(CCCN)n2)cc1`, the inhibition was determined as 49%.

`CCCCCCCCC(=O)Nc1ccc(-c2noc(CCCN)n2)cc1` had an inhibition of 35%.

In the case of `CCCCCCCCCCc1ccc(-c2noc(CC[C@@H](N)C(=O)O)n2)cc1`, the inhibition came to 5%.

In the case of `CCCCCCCCCCc1ccc(-c2noc(CC(O)CN3CCCC3)n2)cc1` (centres undefined), the inhibition was determined as 21%.

`CCCCCCCCCCc1ccc(-c2noc([C@H]3CCCN3)n2)cc1` registered an inhibition of 12%.

`CCCCCCCCCCc1ccc(-c2csc(CCCN)n2)cc1` showed an inhibition of 45%.

`CCCCCCCCCCc1cccc(-c2noc(CCCN)n2)c1` returned an inhibition of 26%.

`CCCCCCCCCCc1ccc(-c2ccnn2CCCN)cc1` displayed an inhibition of 45%.

In turn, `CCCCCCCOc1ccc2cc(-c3noc(CCCN)n3)ccc2c1` yielded an inhibition of 8%.

As to `CCCCCCCCCCc1ccc(-c2noc(CC(O)CN3CCCCC3)n2)cc1` (centres undefined), the inhibition was 2%.

Molecule `CCCCCCCCCCc1ccc(-c2cn(C)c(CCCN)n2)cc1` displayed an inhibition of 51%.

`CCCCCCCCCCc1ccc(-c2noc(CC3CNC3)n2)cc1` displayed an inhibition of 63%.

`CCCCCCCCCCc1ccc(-c2noc(C(Cl)CCN)n2)cc1` (centres undefined) displayed an inhibition of 5%.

Consider `CCCCCCCCNC(=O)c1ccc(-c2noc(CCCN)n2)cc1`, for which the inhibition came out at 0%.

`CCCCCCc1ccc(-c2noc(CCCN)n2)cc1` showed an inhibition of 55%.

In the case of `CCCCCCCCCCc1ccc(-c2noc(C3CCNCC3)n2)cc1`, the inhibition worked out at 66%.

With `CCCCCCCCCCc1ccc(-c2noc(CC(O)CN(C)C)n2)cc1` (centres undefined), the inhibition is 61%.

For `CCCCCCCCCCc1ccc(-c2noc([C@@H](N)CCCCN)n2)cc1`, the inhibition came to 43%.

Consider `CCCCCCCCCOc1ccc(-c2noc(CCCN)n2)cc1F`, for which the inhibition stood at 50%.

With `CCCCCCCCCCCc1ccc(-c2noc(CCCN)n2)cc1`, the inhibition is 49%.

In the case of `CCCCCCCCCCc1ccc(-c2noc(C[C@@H]3CCNC3)n2)cc1`, the inhibition worked out at 44%.

`CCCCCCCCCCc1ccc(-c2noc(C[C@H](C)N)n2)cc1` yielded an inhibition of 44%.

`CCCCCCCCCCc1ccc(-c2noc(C3CNC3)n2)cc1` returned an inhibition of 65%.

As to `CCCCCCCCCCc1ccc(-c2noc(CC(O)CNCC)n2)cc1` (centres undefined), the inhibition worked out at 5%.

In turn, `CCCCCCCCCc1ccc(-c2noc(CCCN)n2)cc1` yielded an inhibition of 61%.

For `CCCCCCCCCCc1ccc(-c2noc(CC(O)CN3CCOCC3)n2)cc1` (centres undefined), the inhibition is 0%.

Consider `CCCCCCCCCCc1ccc(-c2noc([C@@H](N)CCCN)n2)cc1`, for which the inhibition was 40%.

In the case of `CCCCCCCCCCc1ccc(-c2noc(CCCN3CCCC3)n2)cc1`, the inhibition was 3%.

With `CCCCCCCCCCc1ccc(-c2c[nH]c(CCCN)n2)cc1`, the inhibition was determined as 63%.

As for `CCCCCCCCCCc1ccc(-c2noc([C@@H]3CCCN3)n2)cc1`, the inhibition was 21%.

For `CCCCCCCCCCc1ccc(-c2noc(CCCN(C)C)n2)cc1`, the inhibition is 8%.

As to `CCCCCCCCCCc1ccc(-c2noc([C@@H]3CCC[C@@H](N)C3)n2)cc1`, the inhibition stood at 13%.

The molecule `CCCCCCCCCCc1ccc(-c2noc(CN)n2)cc1` returned an inhibition of 62%.

As to `CCCCCCCCCCc1ccc(-c2noc(CCN)n2)cc1`, the inhibition came to 59%.

`CCCCCCCCCCc1ccc(-c2noc(CC(CN)OC(C)=O)n2)cc1` (centres undefined): the inhibition came out at 0%.

The molecule `CCCCCCCCCCc1ccc(-c2noc([C@@H]3CC[C@H](N)C3)n2)cc1` yielded an inhibition of 38%.

With `CCCCCCCC(=O)NCc1ccc(-c2noc(CCCN)n2)cc1`, the inhibition was 11%.

The molecule `CCCCCCCCCCc1ccc(-c2nnc(CCCN)o2)cc1` displayed an inhibition of 59%.

`CCCCCCCCCCc1ccc(-c2noc(CCCCN)n2)cc1` gave an inhibition of 55%.

In turn, `CCCCCCCCCOc1ccc(-c2noc(CCCN)n2)cc1C(F)(F)F` displayed an inhibition of 24%.

In turn, `CCCCCCCCc1ccc(-c2noc(CCCN)n2)cc1` gave an inhibition of 70%.

As for `CCCCCCCCCCc1ccc(-c2noc(CC(O)CN)n2)cc1` (centres undefined), the inhibition came to 59%.

With `CCCCCCCCCOc1ccc(-c2noc(CCCN)n2)cc1`, the inhibition came to 49%.

As to `CCCCCCCCCCc1ccc(-c2noc(CCCNC)n2)cc1`, the inhibition worked out at 45%.

As for `CCCCCCCCCCc1ccc(-c2noc([C@H]3CCC[C@@H](N)C3)n2)cc1`, the inhibition was determined as 29%.

Molecule `CCCCCCCCCCc1ccc(-c2ccn(CCCN)n2)cc1` yielded an inhibition of 44%.

Regarding `CCCCCCCCCc1ccc(Cc2noc(CCCN)n2)cc1`, the inhibition stood at 34%.

In the case of `CCCCCCCCCCc1ccc(-c2noc([C@@H]3CCNC3)n2)cc1`, the inhibition was 62%.

As to `CCCCCCCCCCc1ccc(-c2cnn(CCCN)c2)cc1`, the inhibition came to 50%.

`CCCCCCCCCCc1ccc(-c2noc(CCCN3CCCCC3)n2)cc1` gave an inhibition of 0%.

Turning to `CCCCCCCCc1ccc(CCc2noc(CCCN)n2)cc1`, the inhibition stood at 40%.

In the case of `CCCCCCCCCCc1ccc(-c2noc([C@@H](N)CCN)n2)cc1`, the inhibition came to 14%.

For the molecule `CCCCCCCCCCc1ccc(-c2noc(CN3CCNCC3)n2)cc1`, the inhibition amounted to 19%.

As for `CCCCCCCCCCc1ccc(-c2noc([C@H](N)CCCCN)n2)cc1`, the inhibition was 50%.

Turning to `CCCCCCCCCCc1ccc(-c2noc([C@H]3CCNC3)n2)cc1`, the inhibition came out at 26%.

In turn, `CCCCCCCCCCc1ccc(-c2noc(CCCN3CCOCC3)n2)cc1` gave an inhibition of 2%.
